Bioassay records as filed in PubChem BioAssay.
Compounds with a hit are over-represented: about 3.6% of the library has one in this group of screens.
Wnt bcat act = activates Wnt/beta-catenin signaling in a reporter cell assay. activator, plate reader. AID 743398. activation, % at 9.35 µM. 1.2% of 300,000 active; in the data active means activation above about 30%, passing the limit was not always enough;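 further: 0% = neutral control wells and 100% = positive control wells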
SR-BI DiI inh = inhibitors of mouse SR-BI mediated HDL lipid uptake; AID 488896; ldlA[mSR-BI] CHO cells, DiI-HDL uptake fluorescence, 3 h; 0.96% of 320,000 active; inhibition, % at 12.5 µM; Q61009;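 active means mean replicate inhibition of at least 70% and a set share of replicates each scoring 70 or more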;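 further: 0% = median of neutral control wells and 100% = median of positive control wells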
Target sequence (Q61009 whole entry, looked up): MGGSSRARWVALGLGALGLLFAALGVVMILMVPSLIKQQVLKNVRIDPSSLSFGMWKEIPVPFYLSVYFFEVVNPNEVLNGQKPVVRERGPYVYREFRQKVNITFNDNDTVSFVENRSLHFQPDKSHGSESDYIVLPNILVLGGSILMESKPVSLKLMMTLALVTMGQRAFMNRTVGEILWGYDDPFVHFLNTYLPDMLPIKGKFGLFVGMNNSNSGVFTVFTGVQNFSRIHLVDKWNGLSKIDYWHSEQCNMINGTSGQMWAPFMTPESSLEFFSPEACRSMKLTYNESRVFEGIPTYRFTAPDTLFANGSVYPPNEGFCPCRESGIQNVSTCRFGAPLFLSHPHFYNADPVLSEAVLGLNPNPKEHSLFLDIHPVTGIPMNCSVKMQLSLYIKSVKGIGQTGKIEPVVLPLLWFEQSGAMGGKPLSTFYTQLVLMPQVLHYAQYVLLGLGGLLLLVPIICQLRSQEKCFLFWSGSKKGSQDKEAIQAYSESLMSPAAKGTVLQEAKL
MITF TRPM1 HTS = increases MITF-driven TRPM1 promoter luciferase signal. SK-MEL-5 TRPM1-promoter luciferase, 24 h; % of positive control, neutral wells = 0. activation, % at 12.5 µM. 0.75% of 300,000 active. AID 588334;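 active means mean activation of at least 80% with every replicate also reaching 80%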;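 further: 0% = neutral control wells and 100% = parthenolide positive control wells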
HSF1 activator = increases HSF-1 driven luciferase reporter signal; NIH3T3-HGL HSF-1 luciferase reporter, MG132, 8 h; 100% = twice DMSO control signal; activation, % at 9 µM; 1.7% of 300,000 active; AID 504408;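 active means mean replicate activation of at least 50% with a set share of replicates each reaching 50%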;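 further: 0% = median of the neutral control wells and 100% = twice that signal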
SR-BI DiI-HDL act = activators of SR-BI mediated HDL lipid uptake. CHO ldlA[mSR-BI] cells, DiI-HDL uptake fluorescence, 3 h; 100 = double the neutral-control signal. activation, % at 12.5 µM. 0.096% of 320,000 active;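 active means mean replicate activation of at least 60% and every replicate at or above 60%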;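 further: 0% = median plate neutral-control signal and 100% = twice that signal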
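Material: SR-BI-overexpressing, LDLR-lacking CHO cells | Dosing: Single compound concentration, delivered by pin transfer | Probe or stimulus: Labelled HDL, 10 µg/mL | Signal: Bottom-read cell fluorescence after medium removal, ex 550/em 595 nm | Schedule: 3 h, 37 °C | Evaluation: HDL uptake via cellular fluorescence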
* = called active by the depositor.

What do the screens show for `CCOc1ccc(C(=O)NC(C(=O)N2CCC2)C(C)C)cc1` (configuration not stated)?
Wnt bcat act: -1; SR-BI DiI inh: -3; MITF TRPM1 HTS: 12; SR-BI DiI-HDL act: 3

Results for N#Cc1ccccc1OCC(=O)NC(=O)NCc1ccco1 ?
Wnt bcat act: 19; MITF TRPM1 HTS: 116*

Results for CCCCCNC(=O)C1C(=O)Nc2ccccc2C(=O)N1c1ccc(OC)cc1 (configuration not stated) ?
Wnt bcat act: -3

Results for CN1CCSc2ccc(C(=O)Nc3ccc(Cl)cc3)cc21 ?
Wnt bcat act: 37*; MITF TRPM1 HTS: inconclusive; HSF1 activator: 122*

Results for COc1ccc(N/C(=C\C(=O)c2ccccc2)c2ccccc2)cc1OC ?
Wnt bcat act: 25

What do the screens show for `CCc1ccc(NC(=O)c2cc(CC(C)C)on2)cc1`?
Wnt bcat act: 59*; SR-BI DiI inh: -20; HSF1 activator: 22; SR-BI DiI-HDL act: 20

What do the screens show for `Oc1nc(Nc2ccccc2)sc1/C=C1\C=Nc2ccccc21`?
Wnt bcat act: 23; MITF TRPM1 HTS: 88*; HSF1 activator: 101*

Results for COc1cc(NC(=O)c2ccc(Cl)cc2)c(OC)cc1NC(=O)CN1CCOCC1 ?
Wnt bcat act: -1; SR-BI DiI inh: 19; MITF TRPM1 HTS: 5; HSF1 activator: 21; SR-BI DiI-HDL act: -19

Results for N/C(=N\OC(=O)c1ccc2c(c1)OCO2)c1cccc([N+](=O)[O-])c1 ?
Wnt bcat act: 9; SR-BI DiI inh: -10; MITF TRPM1 HTS: 32; HSF1 activator: 59*; SR-BI DiI-HDL act: 10

Results for CCN(CC)CCN(C)Cc1nc(C(c2ccccc2)c2ccccc2)no1 ?
Wnt bcat act: -1; SR-BI DiI inh: 5; HSF1 activator: 54*; SR-BI DiI-HDL act: -5

How did O=C1Cc2cc(O)ccc2O1 do in these assays?
Wnt bcat act: -4; SR-BI DiI inh: 1; MITF TRPM1 HTS: -3; SR-BI DiI-HDL act: -1

Results for CC(=O)Nc1cc(-c2cccc(CO)c2)cn2c(-c3ccc(F)cc3)cnc12 ?
Wnt bcat act: 4

Results for CCCCCn1c(SCc2cccc(C)c2)nc2c1c(=O)[nH]c(=O)n2C ?
Wnt bcat act: -4; SR-BI DiI inh: 24; HSF1 activator: 60*; SR-BI DiI-HDL act: -27

What do the screens show for `Cc1ccccc1-n1c(-c2ccc(=O)[nH]n2)n[nH]c1=S`?
Wnt bcat act: 0; SR-BI DiI inh: -5; MITF TRPM1 HTS: -4; HSF1 activator: 2; SR-BI DiI-HDL act: 5

Results for CSc1ncccc1C(=O)Nc1ncc(C)s1 ?
Wnt bcat act: -1; SR-BI DiI inh: 11; MITF TRPM1 HTS: 9; HSF1 activator: 31; SR-BI DiI-HDL act: -11

How did COc1ccc2nc(SCC(=O)N3CC(=O)Nc4ccccc43)c(C#N)cc2c1 do in these assays?
SR-BI DiI inh: 18; MITF TRPM1 HTS: 5; HSF1 activator: 6; SR-BI DiI-HDL act: -18

What do the screens show for `OC[C@H]1O[C@@H](c2nc(-c3ccc(CN4CCOCC4)cc3)no2)[C@H](O)[C@@H](O)[C@H]1O`?
Wnt bcat act: -6

How did Cc1cc(-c2ccccc2)nc(N/N=C/c2ccccc2)n1 do in these assays?
Wnt bcat act: 21; SR-BI DiI inh: 72*; MITF TRPM1 HTS: 64; HSF1 activator: 20; SR-BI DiI-HDL act: -72

Results for O=C(NCC[C@H]1CC[C@H](NS(=O)(=O)c2ccccc2F)[C@@H](CO)O1)c1ccc(F)cc1 ?
Wnt bcat act: -1

What do the screens show for `COCCCNC(=O)CS(=O)(=O)Cc1nc(-c2cccc(OC)c2)oc1C`?
SR-BI DiI inh: 1; HSF1 activator: -6; SR-BI DiI-HDL act: -1

Results for CCc1ccc(C(=O)COC(=O)c2cccnc2Cl)cc1 ?
Wnt bcat act: 44*; SR-BI DiI inh: 10; MITF TRPM1 HTS: 23; HSF1 activator: 23; SR-BI DiI-HDL act: -10

What do the screens show for `COCCNC(=O)C1(C)CCN(C(=O)Cc2ccc(OC)c(OC)c2)C1` (configuration not stated)?
Wnt bcat act: 3

How did CC(C)(C)OC(=O)NCCCC[C@H](NC(=O)c1[nH]cnc1C(=O)N[C@@H](Cc1ccccc1)C(=O)OC(C)(C)C)C(=O)OC(C)(C)C do in these assays?
Wnt bcat act: -5; SR-BI DiI inh: -64; MITF TRPM1 HTS: -39; HSF1 activator: -12; SR-BI DiI-HDL act: 64*

How did CCOC(=O)c1cnn(-c2ccccn2)c1N do in these assays?
SR-BI DiI inh: 16; MITF TRPM1 HTS: 102*; HSF1 activator: 18; SR-BI DiI-HDL act: -16

How did Cn1c(NC(=O)c2ccccc2)cc(=O)n(C)c1=O do in these assays?
Wnt bcat act: 1; SR-BI DiI inh: -6; MITF TRPM1 HTS: 2; HSF1 activator: 2; SR-BI DiI-HDL act: 6

How did CCCCCCCCN1C(=O)N(Cc2ccc(OC)cc2)S(=O)(=O)c2ccc(F)cc21 do in these assays?
Wnt bcat act: -1

Results for S=C(NCCN1CCOCC1)N1CCN(c2cccc(Cl)c2)CC1 ?
Wnt bcat act: 0; SR-BI DiI inh: -6; MITF TRPM1 HTS: -1; HSF1 activator: -1; SR-BI DiI-HDL act: 6

Results for O=C(O)c1ccc(-c2nc3ccccc3s2)o1 ?
Wnt bcat act: 28; SR-BI DiI inh: -19; MITF TRPM1 HTS: -13; HSF1 activator: 15; SR-BI DiI-HDL act: 19

Results for Cc1ncoc1C(=O)Nc1ccc2c(c1)OCCO2 ?
SR-BI DiI inh: -16; MITF TRPM1 HTS: -12; HSF1 activator: -20; SR-BI DiI-HDL act: 16

Results for Cc1ccc(CNc2nc3ccccc3n2C)cc1 ?
Wnt bcat act: -1; SR-BI DiI inh: -7; HSF1 activator: 46; SR-BI DiI-HDL act: 7

Results for Cc1ccc(C2=N/C(=C\N3CCCCC3)C(=O)O2)cc1 ?
Wnt bcat act: 63*; SR-BI DiI inh: 5; MITF TRPM1 HTS: inconclusive; HSF1 activator: 63*; SR-BI DiI-HDL act: -5

Results for O=C(N/N=C/c1cc(Br)ccc1O)c1cccc(N2CCCC2=O)c1 ?
SR-BI DiI inh: 106*; MITF TRPM1 HTS: -49; HSF1 activator: 12; SR-BI DiI-HDL act: -106

Results for CC(Sc1nc(-c2ccccc2)cc(C(F)(F)F)n1)C(=O)Nc1sc2c(c1C#N)CCC2 (configuration not stated) ?
Wnt bcat act: -1; SR-BI DiI inh: 27; MITF TRPM1 HTS: -3; HSF1 activator: 57*; SR-BI DiI-HDL act: -27

How did COCCCN1CC(=O)N2C(c3cccc(C)c3)c3[nH]c4ccccc4c3C[C@H]2C1=O (some centres not stated) do in these assays?
Wnt bcat act: -2; SR-BI DiI inh: 76*; MITF TRPM1 HTS: -3; HSF1 activator: 13; SR-BI DiI-HDL act: -76

How did Cc1cccc(NC(=O)CNC(=O)COc2ccc(-c3ccc(C#N)cc3)cc2)c1C do in these assays?
Wnt bcat act: -7; SR-BI DiI inh: 18; MITF TRPM1 HTS: 8; HSF1 activator: 2; SR-BI DiI-HDL act: -18

How did CN(CCOc1ccccc1)C(=O)C1CCC(=O)N(CCc2ccc(Cl)cc2)C1 (configuration not stated) do in these assays?
Wnt bcat act: 1; SR-BI DiI inh: 8; MITF TRPM1 HTS: 38; HSF1 activator: 59*; SR-BI DiI-HDL act: -8

What do the screens show for `Cc1ccc(/C=C2/CCc3c([nH]c4ccccc34)C2=O)cc1`?
Wnt bcat act: 54*; SR-BI DiI inh: -9; MITF TRPM1 HTS: 100*; HSF1 activator: 19; SR-BI DiI-HDL act: 9
